# Measurements reported in ChEMBL document CHEMBL3994613, “Diaryltriazenes as antibacterial agents against methicillin resistant Staphylococcus aureus (MRSA) and Mycobacterium smegmatis” (Eur J Med Chem, 2017).
# What was measured:
# [1] = system: Mycolicibacterium smegmatis; assay: Bactericidal activity against Mycobacterium smegmatis MC2 155 after 96 hrs by microdilution method; assay type: functional; settings: str. MC2 155, 96 h
# Summary of the method: (§1)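 Microdilution in TSB broth. Inoculum from colonies grown 96 h on TSA, final 1×10^5 CFU/mL, aerobic 94–98 h at 37 °C, growth read on a plate reader, at least duplicate.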
# Saccharomyces cerevisiae = assay: Antibacterial activity against Saccharomyces cerevisiae after 18 to 20 hrs by microdilution method
# Summary of the method: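 Microdilution in YEP broth against wild-type yeast grown on YEP agar. Final inoculum 1×10^5 CFU/mL. Read after 18–20 h aerobic incubation at 30 °C on plate reader, at least one duplicate.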
# Escherichia coli [2] = assay: Bactericidal activity against Escherichia coli DH10beta harboring pHuLUC3 after 18 to 20 hrs by microdilution method; assay type: functional
# Summary of the method: (§2)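 EUCAST broth microdilution in LB broth. Inoculum prepared by direct colony suspension from 20–24 h LB agar (E. coli DH10β) or 5% sheep blood BHI agar (MRSA USA300) growth. Final inoculum 2×10^4 CFU/mL, 18–20 h aerobic at 37 °C, growth read on a plate reader, at least duplicate.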
# Staphylococcus aureus [3] = assay: Bactericidal activity against methicillin-resistant Staphylococcus aureus USA300 after 18 to 20 hrs by microdilution method; assay type: functional; summary of the method: as §2
# [4] = system: Mycolicibacterium smegmatis; assay: Antimycobacterial activity against Mycobacterium smegmatis MC2 155 after 94 to 98 hrs by microdilution method; assay type: functional; settings: str. MC2 155; summary of the method: as §1
# Staphylococcus aureus [5] = assay: Antibacterial activity against methicillin-resistant Staphylococcus aureus USA300 after 18 to 20 hrs by microdilution method; assay type: functional; summary of the method: as §2
# Escherichia coli [6] = assay: Antibacterial activity against Escherichia coli DH10beta harboring pHuLUC3 after 18 to 20 hrs by microdilution method; assay type: functional; summary of the method: as §2
# Staphylococcus aureus [7] = assay: Antibacterial activity against methicillin-resistant Staphylococcus aureus USA300 by broth microdilution method
SMILES,MBC [1] [µg/mL],MIC (Saccharomyces cerevisiae) [µg/mL],MBC (Escherichia coli [2]) [µg/mL],MBC (Staphylococcus aureus [3]) [µg/mL],MIC [4] [µg/mL],MIC (Staphylococcus aureus [5]) [µg/mL],MIC (Escherichia coli [6]) [µg/mL],MIC (Staphylococcus aureus [7]) [µg/mL]
COC(=O)N(/N=N/c1ccc([N+](=O)[O-])cc1Cl)c1ccc([N+](=O)[O-])cc1Cl,> 128,> 128,128,32,128,32,64,–
O=C(c1ccccc1C(F)(F)F)N(/N=N/c1ccc([N+](=O)[O-])cc1C(F)(F)F)c1ccc([N+](=O)[O-])cc1C(F)(F)F,–,> 128,128,–,> 128,> 128,128,–
Clc1ccc(Cl)c(/N=N/Nc2cc(Cl)ccc2Cl)c1,–,> 128,–,–,> 128,> 128,> 128,–
CC(=O)N(/N=N/c1ccc([N+](=O)[O-])cc1)c1ccc([N+](=O)[O-])cc1,–,> 128,128,–,> 128,> 128,64,–
CC(=O)N(/N=N/c1ccc([N+](=O)[O-])cc1Cl)c1ccc([N+](=O)[O-])cc1Cl,> 128,> 128,> 128,4,16,4,64,–
O=C(c1ccccc1)N(/N=N/c1ccc([N+](=O)[O-])cc1Cl)c1ccc([N+](=O)[O-])cc1Cl,> 128,> 128,32,32,128,32,32,–
O=C(c1ccccc1F)N(/N=N/c1ccc([N+](=O)[O-])cc1Br)c1ccc([N+](=O)[O-])cc1Br,–,> 128,128,–,> 128,> 128,128,–
O=C(c1ccccc1C(F)(F)F)N(/N=N/c1ccc([N+](=O)[O-])cc1Br)c1ccc([N+](=O)[O-])cc1Br,–,> 128,64,–,> 128,> 128,64,–
O=C(c1cccc(C(F)(F)F)c1)N(/N=N/c1ccc([N+](=O)[O-])cc1Br)c1ccc([N+](=O)[O-])cc1Br,> 128,> 128,64,8,128,8,32,–
O=C(c1ccc(F)cc1)N(/N=N/c1ccc([N+](=O)[O-])cc1Br)c1ccc([N+](=O)[O-])cc1Br,–,> 128,64,–,> 128,> 128,64,–
CC(=O)OCC(=O)N(/N=N/c1ccc([N+](=O)[O-])cc1Br)c1ccc([N+](=O)[O-])cc1Br,–,> 128,64,16,> 128,8,64,–
O=C(c1ccccc1F)N(/N=N/c1ccc([N+](=O)[O-])cc1Cl)c1ccc([N+](=O)[O-])cc1Cl,–,> 128,128,–,> 128,> 128,64,–
O=C(c1ccccc1C(F)(F)F)N(/N=N/c1ccc([N+](=O)[O-])cc1Cl)c1ccc([N+](=O)[O-])cc1Cl,–,> 128,128,–,> 128,> 128,64,–
O=C(c1cccc(C(F)(F)F)c1)N(/N=N/c1ccc([N+](=O)[O-])cc1Cl)c1ccc([N+](=O)[O-])cc1Cl,> 128,> 128,64,8,32,8,32,–
O=C(c1ccc(C(F)(F)F)cc1)N(/N=N/c1ccc([N+](=O)[O-])cc1Cl)c1ccc([N+](=O)[O-])cc1Cl,> 128,> 128,128,8,16,8,64,–
O=C(c1cccc(F)c1)N(/N=N/c1ccc([N+](=O)[O-])cc1Cl)c1ccc([N+](=O)[O-])cc1Cl,–,> 128,64,16,> 128,16,64,–
Fc1ccc(/N=N/Nc2ccc(F)cc2C(F)(F)F)c(C(F)(F)F)c1,–,> 128,–,–,> 128,> 128,> 128,–
O=C(c1cccnc1)N(/N=N/c1ccc([N+](=O)[O-])cc1Cl)c1ccc([N+](=O)[O-])cc1Cl,128,> 128,32,32,64,32,32,–
O=C(c1ccncc1)N(/N=N/c1ccc([N+](=O)[O-])cc1)c1ccc([N+](=O)[O-])cc1,–,> 128,32,128,> 128,128,16,–
O=C(CCl)N(/N=N/c1ccc([N+](=O)[O-])cc1Br)c1ccc([N+](=O)[O-])cc1Br,–,> 128,128,–,> 128,> 128,64,–

SMILES,MBC [1] [µg/mL],MIC (Saccharomyces cerevisiae) [µg/mL],MBC (Escherichia coli [2]) [µg/mL],MBC (Staphylococcus aureus [3]) [µg/mL],MIC [4] [µg/mL],MIC (Staphylococcus aureus [5]) [µg/mL],MIC (Escherichia coli [6]) [µg/mL],MIC (Staphylococcus aureus [7]) [µg/mL]
O=C(c1ccncc1)N(/N=N/c1ccc([N+](=O)[O-])c(C(F)(F)F)c1)c1ccc([N+](=O)[O-])c(C(F)(F)F)c1,> 128,> 128,32,2,64,2,32,–
O=C(c1cccnc1)N(/N=N/c1ccc([N+](=O)[O-])cc1Br)c1ccc([N+](=O)[O-])cc1Br,128,> 128,32,32,64,32,16,–
O=C(CCl)N(/N=N/c1ccc(C(F)(F)F)cc1C(F)(F)F)c1ccc(C(F)(F)F)cc1C(F)(F)F,–,> 128,–,> 128,–,> 128,–,–
O=C(c1cccnc1)N(/N=N/c1ccc([N+](=O)[O-])cc1F)c1ccc([N+](=O)[O-])cc1F,–,> 128,> 128,64,> 128,64,128,–
FC(F)(F)c1ccc(/N=N/Nc2ccc(C(F)(F)F)cc2C(F)(F)F)c(C(F)(F)F)c1,–,> 128,–,–,–,> 128,–,–
O=C(c1ccncc1)N(/N=N/c1ccc([N+](=O)[O-])cc1Cl)c1ccc([N+](=O)[O-])cc1Cl,> 128,> 128,16,16,128,16,16,–
O=C(c1ccncc1)N(/N=N/c1ccc([N+](=O)[O-])cc1Br)c1ccc([N+](=O)[O-])cc1Br,> 128,> 128,32,32,128,32,32,–
O=C(CCl)N(/N=N/c1ccc(Cl)cc1C(F)(F)F)c1ccc(Cl)cc1C(F)(F)F,–,> 128,–,> 128,–,> 128,–,–
O=C(c1cccnc1)N(/N=N/c1ccc([N+](=O)[O-])c(C(F)(F)F)c1)c1ccc([N+](=O)[O-])c(C(F)(F)F)c1,> 128,> 128,64,4,64,4,32,–
Ic1ccccc1/N=N/Nc1ccccc1I,–,> 128,–,–,> 128,> 128,> 128,–
O=C(c1cccnc1)N(/N=N/c1ccc([N+](=O)[O-])cc1)c1ccc([N+](=O)[O-])cc1,–,> 128,16,128,> 128,64,8,–
O=C(c1ccncc1)N(/N=N/c1ccc([N+](=O)[O-])cc1F)c1ccc([N+](=O)[O-])cc1F,–,> 128,–,32,> 128,32,> 128,–
O=C(N[C@H](CO)[C@H](O)c1ccc([N+](=O)[O-])cc1)C(Cl)Cl [CHLORAMPHENICOL],–,–,–,–,–,–,–,4 to 32
O=C(O)c1cn(C2CC2)c2cc(N3CCNCC3)c(F)cc2c1=O [CIPROFLOXACIN],–,–,–,–,–,–,–,0.125 to 64
CCC[C@@H]1C[C@@H](C(=O)N[C@@H]([C@H]2O[C@H](SC)[C@H](O)[C@@H](O)[C@H]2O)[C@H](C)Cl)N(C)C1 [CLINDAMYCIN],–,–,–,–,–,–,–,0.125 to 64
CC[C@H]1OC(=O)[C@H](C)[C@@H](O[C@H]2C[C@@](C)(OC)[C@@H](O)[C@H](C)O2)[C@H](C)[C@@H](O[C@@H]2O[C@H](C)C[C@H](N(C)C)[C@H]2O)[C@](C)(O)C[C@@H](C)C(=O)[C@H](C)[C@@H](O)[C@]1(C)O [ERYTHROMYCIN],–,–,–,–,–,–,–,8 to 64
COc1c(N2CCNC(C)C2)c(F)cc2c(=O)c(C(=O)O)cn(C3CC3)c12 (stereo unspecified) [GATIFLOXACIN],–,–,–,–,–,–,–,0.5 to 4
NC[C@H]1O[C@H](O[C@H]2[C@H](O)[C@@H](O[C@H]3O[C@H](CO)[C@@H](O)[C@H](N)[C@H]3O)[C@H](N)C[C@@H]2N)[C@H](O)[C@@H](O)[C@@H]1O [KANAMYCIN],–,–,–,–,–,–,–,> 64
C[C@H]1COc2c(N3CCN(C)CC3)c(F)cc3c(=O)c(C(=O)O)cn1c23.C[C@H]1COc2c(N3CCN(C)CC3)c(F)cc3c(=O)c(C(=O)O)cn1c23.O [LEVOFLOXACIN],–,–,–,–,–,–,–,0.25 to 32
